Measurements of several laboratories.
Each line is one published result; the experiments were not run side by side.
Target: Phosphatidylinositol 4,5-bisphosphate 3-kinase catalytic subunit gamma isoform (PIK3CG, Homo sapiens, UniProt P48736)

| SMILES | assay | conditions | measurement | result |
| --- | --- | --- | --- | --- |
| CS(=O)(=O)Nc1cccc(-c2csc(NC(=O)CSc3nc4nccnc4c(=O)n3CCc3ccccc3)n2)c1 | enzyme activity, inhibitor | 10 µM | inhibition | 20% |
| Cc1ccc(NC(=O)c2ccc(C)c(C(F)(F)F)c2)cc1C#Cc1nn(C2CCC(O)CC2)c2ncnc(N)c12 (stereo not drawn) | enzyme activity, inhibitor | 10 µM | remaining activity | 87% |
| CCc1ccccc1C(=O)Nc1n[nH]c2c(C)c(F)c(C3C(C#N)=C(C)N(C)C(C)=C3C#N)cc12 | cell-free assay, competition with immobilised ligand | 1 µM | remaining binding | 100% |
| Cc1cc(NC(=O)c2cccc3cc(-c4cccc5[nH]nc(N)c45)ccc23)ccc1F | enzyme activity, inhibitor | 0.1 µM | activity vs control | 97% |
| Cc1ccc(C(=O)NCc2ccsc2)cc1C#Cc1cn(C(C)C)c2ncnc(N)c12 | enzyme activity, inhibitor | 1 µM | activity vs control | 96% |
| O=C(CSc1nc2nccnc2c(=O)n1CCc1ccccc1)Nc1nccs1 | enzyme activity, inhibitor | 10 µM | inhibition | 9% |
| CC1=C(C#N)[C@@H](c2ccc3[nH]nc(C)c3c2)C(C#N)=C(c2ccc(Cl)cc2)N1 | cell-free assay, competition with immobilised ligand | 1 µM | remaining binding | 100% |
| Nc1ncnc2occ(-c3ccc(NC(=O)Nc4cc(C(F)(F)F)ccc4F)cc3)c12 | cell-free assay, inhibitor | 20 µM | remaining signal | 54% |
| CO[C@@H](C)c1c(Nc2ccc([C@@H](N(C)C(=O)C3CCS(=O)(=O)CC3)C(F)(F)F)cc2)cnc2cc(Cl)nn12 | cell-free assay, competition with immobilised ligand | 1 µM | remaining binding | 87% |
| COc1cc(-c2cc(-c3ccc(N4CCNCC4)cc3)cnc2C)cc(OC)c1OC | enzyme activity, inhibitor | 1 µM | inhibition | 11% |
| C[C@@H]1CN(c2cc(-c3nn(C)c4ccc(OC5(C)CC5)cc34)ncn2)C[C@H](C)O1 | cell-free assay, competition with immobilised ligand | 1 µM | remaining binding | 100% |
| Cc1cnc(NC2CCOCC2)nc1-n1cnc(C(=O)NC(CN)c2cc(F)cc(Cl)c2)c1 (stereo not drawn) | enzyme activity, inhibitor, radiometric | 1 µM | remaining activity | 100% |
